Measurements reported in PMC9290826 (Chemmedchem, 2021).
Converted amounts (≈) assume the structure as drawn. “And” between values parts separate entries of the source, which are not always exact repeats. Identical values can stand only once.

Key:
Test in all cases: Antibacterial screening, broth dilution MIC
Format in all cases: cell-based
[1] = tested on: Escherichia coli (DSM1116, ATCC 9637); conditions: E. coli, TSY medium, 20 h at 37 °C, absorbance 600 nm, n=3‐13
In short: (§1)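 Test compound serially diluted from 64 μg/ml, inoculum 2–8×10^5 CFU/ml, duplicate wells. Incubated 20 h at 37 °C, then absorbance read at 600 nm. MIC derived by curve fitting over three independent experiments. Positive controls: linezolid for S. aureus, ciprofloxacin for the others.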

[2] = tested on: Klebsiella pneumoniae (DSM 11678, ATCC33495); conditions: K. pneumoniae, MHB medium, 20 h at 37 °C, absorbance 600 nm, n=3‐13
In short: as §1, with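 “Broth microdilution in MHB (21 g/L Müller Hinton, pH 7.4). Test” for “Test”, “amikacin” for “linezolid”, “P. aeruginosa,” for “S. aureus,”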

[3] = tested on: Pseudomonas aeruginosa PA7 (DSM 24068); conditions: for Mean MIC ± standard error: P. aeruginosa PA7, MHB medium, 20 h at 37 °C, absorbance 600 nm, n=3‐13
In short: as §1, with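 “Broth microdilution in MHB (21 g/L Müller Hinton, pH 7.4). Test” for “Test”, “amikacin” for “linezolid”, “P. aeruginosa,” for “S. aureus,”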

[4] = tested on: Staphylococcus aureus MRSA (DSM 11822, ICB 25701); conditions: for Mean MIC ± standard error: MRSA, TSY medium, 20 h at 37 °C, absorbance 600 nm, n=3‐13
In short: as §1

[5] = tested on: Acinetobacter baumannii (DSM 30007, ATCC 19606); conditions: A. baumannii, MHB medium, 20 h at 37 °C, absorbance 600 nm, n=3‐13
In short: as §1, with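 “Broth microdilution in MHB (21 g/L Müller Hinton, pH 7.4). Test” for “Test”, “amikacin” for “linezolid”, “P. aeruginosa,” for “S. aureus,”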

[6] = tested on: Enterococcus faecium (DSM 20477, ATCC 19434); conditions: E. faecium, TSY medium, 20 h at 37 °C, absorbance 600 nm, n=3‐13
In short: as §1

Structure (SMILES)	Mean MIC ± standard error [1] [µM]	Mean MIC ± standard error [2]	Mean MIC ± standard error [3] [µM]	Mean MIC ± standard error [4] [µM]	Mean MIC ± standard error [5] [µM]	Mean MIC ± standard error [6] [µM]	MIC ([4]; Staphylococcus aureus, DSM11822|MRSA, 20 h, read-out: Mean MIC ± standard error) [µM]	MIC ([3]; Pseudomonas aeruginosa, DSM24068, 20 h, read-out: Mean MIC ± standard error) [µM]
CC(=O)NC[C@H]1CN(c2ccc(N3CCOCC3)c(F)c2)C(=O)O1 [linezolid, reference compound]							2.8 ± 1 (≈ 0.945 µg/mL)	
CCn1[c](=[Au-2]([Cl])([Cl])[Cl])n(CC)c2ccccc21 [2 c]	39.1 ± 25.6	16.8 µM and 16.8 ± 0.0 µM	>30	1.1 ± 0.0	3.5 ± 1.2	4.2 ± 0.0		
CCn1[c](=[Au-2][Cl])n(CC)c2ccccc21 [2 b]	39.3 ± 0.0	65.6 µM and 65.6 ± 32.1 µM	118.0 ± 43.1	0.8 ± 0.4	8.4 ± 2.4	1.2 ± 0.0		

Results, then the compound that gave them:

Mean MIC ± standard error [1] [µM]	Mean MIC ± standard error [2]	Mean MIC ± standard error [3] [µM]	Mean MIC ± standard error [4] [µM]	Mean MIC ± standard error [5] [µM]	Mean MIC ± standard error [6] [µM]	MIC ([4]; Staphylococcus aureus, DSM11822|MRSA, 20 h, read-out: Mean MIC ± standard error) [µM]	MIC ([3]; Pseudomonas aeruginosa, DSM24068, 20 h, read-out: Mean MIC ± standard error) [µM]	Structure (SMILES)
>30	>30 µM	>30	<0.2	7.8 ± 7.1	0.6 ± 0.2			CC(=O)OC[C@H]1O[C@@H]([S-])[C@H](OC(C)=O)[C@@H](OC(C)=O)[C@@H]1OC(C)=O.CCP(CC)CC.[Au+] [auranofin, reference compound]
							6.9 ± 7.3 (≈ 4.04 µg/mL)	NCC[C@H](O)C(=O)N[C@@H]1C[C@H](N)[C@@H](O[C@H]2O[C@H](CN)[C@@H](O)[C@H](O)[C@H]2O)[C@H](O)[C@H]1O[C@H]1O[C@H](CO)[C@@H](O)[C@H](N)[C@H]1O [amikacin, reference compound]
